ChEMBL document CHEMBL4342410, “Design and Discovery of N-(3-(2-(2-Hydroxyethoxy)-6-morpholinopyridin-4-yl)-4-methylphenyl)-2-(trifluoromethyl)isonicotinamide, a Selective, Efficacious, and Well-Tolerated RAF Inhibitor Targeting RAS Mutant Cancers: The Path to the Clinic” (J Med Chem, 2020)

Columns and labels:
[1] = Intrinsic clearance in human liver microsomes; assay type: ADME, Microsome; conditions: read-out: CLH
[2] = Apparent permeability across apical to basolateral side in human Caco2 cells at pH 7.4 by LC/MS/MS analysis; assay type: ADME, cell-based; conditions: Caco-2, pH 7.4
Cytochrome P450 3A4 = Cytochrome P450 3A4 (Homo sapiens, UniProt P08684); test: Time dependent inhibition of CYP3A4 in human liver microsomes assessed as inactivation rate constant at 10 uM using midazolam as substrate incubated prior to substrate addition and measured after 6 mins in presence of NADPH; assay type: ADME; conditions: 0.1 h
How it was run: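 Human liver microsomes (0.5 mg/mL) preincubated with test compound at 10 µM and 1 mM NADPH in phosphate buffer at 37 °C for 0, 5, 15 and 30 min. Mixture then diluted 20-fold and incubated with midazolam (20 µM) at 37 °C for 6 min to measure residual CYP3A4 activity. kobs taken as the initial rate of decline of activity versus preincubation time.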

[3] = target: Serine/threonine-protein kinase B-raf (Homo sapiens, UniProt P15056); test: Inhibition of full-length BRAF (unknown origin)
[4] = Stimulation of BRAF-CRAF dimerization in human HCT116 cells measured after 2 hrs by NanoBit luciferase complementation assay; assay type: cell-based; conditions: read-out: EC50
[5] = target: T1, Platelet-derived growth factor receptor beta (Homo sapiens, UniProt P09619); test: Binding affinity to wild-type human partial length PDGFRB (V582 to Y1009 residues) expressed in bacterial expression system at 1 uM by Kinomescan method relative to control
How it was run: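 KINOMEscan competition binding panel of about 456 kinases, compound tested at 1 μM. Activity is given as % of control = [(test signal − positive control signal)/(negative control signal − positive control signal)] × 100.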

[6] = target: T2, Discoidin domain-containing receptor 2 (Homo sapiens, UniProt Q16832); test: Binding affinity to wild-type human partial length DDR2 (V555 to E855 residues) expressed in mammalian expression system by Kinomescan method
T2 sequence (Q16832 whole entry): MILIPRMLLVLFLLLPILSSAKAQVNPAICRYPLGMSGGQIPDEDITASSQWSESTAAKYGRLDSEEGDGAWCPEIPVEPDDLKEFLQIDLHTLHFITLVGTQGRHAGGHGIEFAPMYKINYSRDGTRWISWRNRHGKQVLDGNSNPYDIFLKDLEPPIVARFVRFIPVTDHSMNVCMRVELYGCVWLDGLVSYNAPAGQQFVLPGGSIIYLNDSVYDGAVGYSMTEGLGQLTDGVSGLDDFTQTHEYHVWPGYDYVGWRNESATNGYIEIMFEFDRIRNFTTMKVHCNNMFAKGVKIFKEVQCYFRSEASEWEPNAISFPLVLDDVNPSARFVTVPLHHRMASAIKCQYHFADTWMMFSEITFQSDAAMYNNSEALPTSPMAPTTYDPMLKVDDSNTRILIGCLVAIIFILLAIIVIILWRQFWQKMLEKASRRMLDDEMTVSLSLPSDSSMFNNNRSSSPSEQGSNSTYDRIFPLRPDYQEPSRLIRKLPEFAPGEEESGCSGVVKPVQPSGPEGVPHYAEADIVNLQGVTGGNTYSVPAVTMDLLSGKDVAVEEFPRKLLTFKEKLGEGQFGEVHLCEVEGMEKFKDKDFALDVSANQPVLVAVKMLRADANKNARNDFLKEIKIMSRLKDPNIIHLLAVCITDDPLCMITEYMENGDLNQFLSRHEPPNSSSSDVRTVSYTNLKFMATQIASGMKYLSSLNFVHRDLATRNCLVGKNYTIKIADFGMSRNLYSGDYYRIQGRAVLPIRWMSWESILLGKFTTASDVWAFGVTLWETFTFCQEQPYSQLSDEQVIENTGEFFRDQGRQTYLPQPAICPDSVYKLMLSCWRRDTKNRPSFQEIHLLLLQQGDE

[7] = target: T1, Platelet-derived growth factor receptor beta; test: Binding affinity to wild-type human partial length PDGFRB (V582 to Y1009 residues) expressed in bacterial expression system by Kinomescan method
[8] = AUC (infinity) in rat at 4 mg/kg, po; assay type: ADME, organism-based; parameters: dose 4 mg/kg, route oral, time infinity; conditions: in vivo
[9] = Volume of distribution at steady state in mouse at 2 mg/kg, iv or 4 mg/kg, po; assay type: ADME, organism-based; conditions: in vivo, read-out: Vdss
[10] = Oral bioavailability in mouse at 4 mg/kg; assay type: ADME, organism-based; conditions: in vivo
[11] = Time at which free plasma concentration stays above in vitro IC50 for CRAF in human Calu6 cells assessed as reduction MEK phosphorylation in nude rat xenografted with human Calu6 cells harboring KRAS Q61K mutant at 150 mg/kg, po; assay type: ADME, organism-based; conditions: in vivo
[12] = Toxicity in human Calu6 cells harboring KRAS Q61K mutant xenografted nude rat assessed as change in body weight at 15 to 150 mg/kg, po administered daily for 18 days starting from day 13 post tumor implantation and measured during compound dosing; assay type: organism-based; conditions: in vivo, 432 h
How it was run: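 Nude rats bearing Calu-6 (KRAS Q61K) NSCLC xenografts were dosed orally once daily with vehicle or 15, 35, 75 or 150 mg/kg. Dosing ran from day 13 after implantation until day 31. Body weight was tracked and expressed as percent change from initial for each treatment group versus the vehicle control.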

[13] = Cmax in nude rat xenografted with human Calu6 cells harboring KRAS Q61K mutant at 15 mg/kg, po administered daily for 18 days starting from day 13 post tumor implantation and measured on day 31; assay type: ADME, organism-based; parameters: dose 15 mg/kg, route oral; conditions: in vivo
How it was run: (§1)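 Nude rats carrying Calu-6 (KRAS Q61K) NSCLC xenografts were dosed p.o. once daily at 15, 35, 75 or 150 mg/kg from day 13 to day 31 after implant. Plasma was collected after the last dose and drug concentration was measured. AUC and Cmax were calculated per dose on day 31.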

[14] = AUC (0 to 24 hrs) in nude rat xenografted with human Calu6 cells harboring KRAS Q61K mutant at 35 mg/kg, po administered daily for 18 days starting from day 13 post tumor implantation and measured on day 31; assay type: ADME, organism-based; parameters: dose 35 mg/kg, time < 24 hr, route oral; conditions: in vivo; how it was run: as §1
[15] = AUC (0 to 24 hrs) in nude rat xenografted with human Calu6 cells harboring KRAS Q61K mutant at 75 mg/kg, po administered daily for 18 days starting from day 13 post tumor implantation and measured on day 31; assay type: ADME, organism-based; parameters: time < 24 hr, dose 75 mg/kg, route oral; conditions: in vivo; how it was run: as §1
[16] = Time of last measurable concentration in nude rat xenografted with human Calu6 cells harboring KRAS Q61K mutant at 75 mg/kg, po administered daily for 18 days starting from day 13 post tumor implantation and measured on day 31; assay type: ADME, organism-based; conditions: in vivo, 432 h
How it was run: (§2)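 Calu-6 xenograft nude rats were dosed orally once daily at 15, 35, 75 or 150 mg/kg from day 13 after implantation to day 31. Plasma was collected after the last dose on day 31, drug concentrations were measured, and PK parameters including AUC were calculated for each dose.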

[17] = Cmax in nude rat xenografted with human Calu6 cells harboring KRAS Q61K mutant at 150 mg/kg, po administered daily for 18 days starting from day 13 post tumor implantation and measured on day 31; assay type: ADME, organism-based; parameters: dose 150 mg/kg, route oral; conditions: in vivo; how it was run: as §1
[18] = Tmax in nude rat xenografted with human Calu6 cells harboring KRAS Q61K mutant at 150 mg/kg, po administered daily for 18 days starting from day 13 post tumor implantation and measured on day 31; assay type: ADME, organism-based; conditions: in vivo; how it was run: as §2
[19] = Lipophilicity, log P of the compound at pH 6.5; assay type: physicochemical; conditions: buffer
[20] = Distribution coefficient, log D of compound at pH 6.5; assay type: physicochemical; conditions: octanol/water
[21] = Dissociation constant, pKa of the compound; assay type: physicochemical

T1 sequence (P09619 whole entry, the tested form may be a part): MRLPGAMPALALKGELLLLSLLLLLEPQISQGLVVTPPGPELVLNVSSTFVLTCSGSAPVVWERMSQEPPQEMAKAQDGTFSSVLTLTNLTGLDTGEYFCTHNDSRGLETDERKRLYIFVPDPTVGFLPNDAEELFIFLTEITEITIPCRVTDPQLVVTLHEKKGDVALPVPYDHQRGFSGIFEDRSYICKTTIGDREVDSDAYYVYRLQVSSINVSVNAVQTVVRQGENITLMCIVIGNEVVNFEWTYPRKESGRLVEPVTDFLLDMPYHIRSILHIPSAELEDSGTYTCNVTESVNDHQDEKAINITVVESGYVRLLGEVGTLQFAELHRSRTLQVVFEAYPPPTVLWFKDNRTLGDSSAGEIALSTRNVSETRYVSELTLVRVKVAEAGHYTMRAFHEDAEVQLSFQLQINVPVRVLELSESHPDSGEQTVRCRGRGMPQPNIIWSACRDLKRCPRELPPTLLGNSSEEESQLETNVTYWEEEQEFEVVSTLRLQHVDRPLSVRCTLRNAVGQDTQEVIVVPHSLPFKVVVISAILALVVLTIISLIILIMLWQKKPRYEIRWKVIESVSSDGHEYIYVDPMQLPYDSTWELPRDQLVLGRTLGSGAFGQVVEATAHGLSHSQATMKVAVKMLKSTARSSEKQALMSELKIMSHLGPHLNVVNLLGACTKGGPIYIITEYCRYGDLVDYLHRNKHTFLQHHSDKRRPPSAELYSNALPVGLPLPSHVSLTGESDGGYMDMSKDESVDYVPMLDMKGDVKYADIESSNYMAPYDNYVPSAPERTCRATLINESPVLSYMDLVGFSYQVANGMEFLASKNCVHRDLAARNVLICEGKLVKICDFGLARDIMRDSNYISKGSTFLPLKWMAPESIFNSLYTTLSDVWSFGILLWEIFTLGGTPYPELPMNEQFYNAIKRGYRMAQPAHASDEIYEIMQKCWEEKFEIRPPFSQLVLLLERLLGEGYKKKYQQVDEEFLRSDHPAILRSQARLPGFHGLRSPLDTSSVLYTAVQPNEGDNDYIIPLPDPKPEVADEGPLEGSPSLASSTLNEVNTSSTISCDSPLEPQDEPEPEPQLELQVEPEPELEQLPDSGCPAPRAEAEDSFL
Serine/threonine-protein kinase B-raf, sequence (P15056 whole entry): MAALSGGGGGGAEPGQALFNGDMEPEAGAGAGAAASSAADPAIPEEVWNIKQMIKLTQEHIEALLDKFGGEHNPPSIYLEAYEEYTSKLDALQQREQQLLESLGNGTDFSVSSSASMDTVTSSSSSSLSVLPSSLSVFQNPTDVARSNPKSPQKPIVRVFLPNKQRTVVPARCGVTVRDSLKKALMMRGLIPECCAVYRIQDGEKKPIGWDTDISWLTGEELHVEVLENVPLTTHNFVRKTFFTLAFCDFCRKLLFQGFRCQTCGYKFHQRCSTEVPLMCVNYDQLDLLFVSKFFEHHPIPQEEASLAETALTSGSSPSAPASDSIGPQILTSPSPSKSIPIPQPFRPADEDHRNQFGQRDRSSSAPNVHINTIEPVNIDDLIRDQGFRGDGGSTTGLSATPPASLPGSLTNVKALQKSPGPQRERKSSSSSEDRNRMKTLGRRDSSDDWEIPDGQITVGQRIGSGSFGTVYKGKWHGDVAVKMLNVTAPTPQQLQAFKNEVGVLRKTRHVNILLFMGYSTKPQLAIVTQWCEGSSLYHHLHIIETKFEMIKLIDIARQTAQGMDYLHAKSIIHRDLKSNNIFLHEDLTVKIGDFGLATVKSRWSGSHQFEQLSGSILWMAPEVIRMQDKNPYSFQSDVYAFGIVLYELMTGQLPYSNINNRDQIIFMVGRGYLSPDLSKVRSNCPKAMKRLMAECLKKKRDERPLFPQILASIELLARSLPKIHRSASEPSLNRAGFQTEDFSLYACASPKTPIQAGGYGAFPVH
Cytochrome P450 3A4, sequence (P08684 whole entry): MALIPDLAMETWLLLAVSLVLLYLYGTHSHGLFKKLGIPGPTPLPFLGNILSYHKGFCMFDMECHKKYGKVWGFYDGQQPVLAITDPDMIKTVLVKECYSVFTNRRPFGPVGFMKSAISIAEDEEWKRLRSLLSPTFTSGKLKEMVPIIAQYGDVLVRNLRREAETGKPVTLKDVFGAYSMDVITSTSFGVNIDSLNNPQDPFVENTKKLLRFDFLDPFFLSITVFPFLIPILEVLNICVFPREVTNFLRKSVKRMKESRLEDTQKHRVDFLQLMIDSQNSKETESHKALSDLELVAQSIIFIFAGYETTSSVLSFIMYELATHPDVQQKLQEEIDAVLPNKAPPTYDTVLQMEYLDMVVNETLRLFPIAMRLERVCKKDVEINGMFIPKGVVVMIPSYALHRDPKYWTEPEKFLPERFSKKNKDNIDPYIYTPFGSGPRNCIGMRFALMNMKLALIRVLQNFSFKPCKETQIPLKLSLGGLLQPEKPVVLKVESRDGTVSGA

`Cc1ccc(NC(=O)c2ccnc(C(F)(F)F)c2)cc1-c1cc(OCCO)nc(N2CCOCC2)c1` [NAPORAFENIB] showed a microsomal CLint [1] of 13.5 µL/min/mg, a Papp A→B [2] of 9 ×10⁻⁶ cm/s and a K (Cytochrome P450 3A4) of 0.01 min⁻¹. It also gave an IC50 [3] of 0.4 nM, an EC50 [4] of 160 nM and an Activity [5] greater than 99%. The Kd [6] was 10 nM, the Kd [7] was 14 nM and the AUC(0-inf) [8] was 1.8 µM·h. The Vd [9] was 2.1 L/kg, the bioavailability [10] was 65% and the “T>IC50” value [11] was 24 h. For the same compound, the Activity [12] was “Non-Toxic”, the Cmax [13] was 0.878 µM and the AUC at 24 h [14] was 25.2 µM·h. For the same compound, the AUC at 24 h [15] was 105 µM·h, the Tlast [16] was 24 h and the Cmax [17] was 12.7 µM. It also gave a Tmax [18] of 5.5 h, a logD [19] greater than 3 and a logD [20] greater than 4. For the same compound, the pKa [21] was 3.86.
